# Screens deposited in PubChem BioAssay by Columbia University Molecular Screening Center.
# The sample as a whole holds a higher share of hits than the screen did.
# INS promoter act – TRM-6 insulin promoter activation | TRM-6 cells, insulin promoter eGFP reporter, imaging; plate-scaled: unstimulated 0, stimulated control 100 | activation, % at 2 µM | 0.81% of 130,000 active | AID 1296;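 active = activation at 2 µM above a set limit, confirmed on inspection of the cell images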;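 note: share of cells whose green reporter signal exceeds an intensity cutoff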
#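 System – human fetal islet-derived TRM-6 cells with tamoxifen-inducible insulin promoter–eGFP reporter · Amount – 1,000 cells per well · Schedule – overnight tamoxifen, then two-day compound incubation at 37 °C · Detection – high-content imaging of fixed cells with Hoechst nuclear stain · Read-out – percent cells above green-intensity threshold, converted to percent activation versus plate controls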
# * = called active by the depositor; [ ] = another dose, or the depositor's remark.
SMILES,INS promoter act
CC1CCN(C(=O)CSc2nnc(Cc3cccn3C)n2-c2ccc(F)cc2)CC1,-71.4
CCOC(=O)c1cc2sccc2n1Cc1ccccc1,0.0
COC(=O)C1=C(C)N(CCc2c[nH]c3ccccc23)C(=O)/C1=C\N(C)C,408.6*
COc1ccc(OC)c(C(=O)c2ccccc2)c1,-81.0
Cc1ccc(/C=C/c2nc3ccccc3[nH]2)o1,-71.4
CSc1nsc(NC(=O)Cc2ccccc2)n1,103.2*
Cc1cccc(N2CCN(Cc3nc(-c4cccc(Oc5ccccc5)c4)oc3C)CC2)n1,8.7
CC(C)(C)C1CCC(OCC(O)CN2CCN(c3ccccn3)CC2)CC1 (configuration not stated),-6.7
COc1ccccc1N1CCN(S(=O)(=O)c2cccs2)CC1,2.9
COc1ccc(/C=C/c2ccc(=O)n(Cc3ccccc3)n2)cc1,7.7
CCN(c1ccc(N=Cc2c(O)n(Cc3ccc(OC)cc3)c(=O)c3ccccc23)cc1)C(C)C,471.4*
C=CCNc1nc(NCCN2CCOCC2)nc(N2CCOCC2)n1,493.3*
CN(C)c1ccc(NC(=O)CC2NCCNC2=O)cc1 (configuration not stated),487.5*
C[N+]1(CC(=O)OCCCc2ccccc2)CCCCC1,350.0*
Cc1ccc(C2C(C#N)=C(N)Oc3n[nH]c(-c4cccs4)c32)s1 (configuration not stated),9.1
O=C(NCc1ccco1)C1CCN(S(=O)(=O)Cc2ccccc2)CC1,355.6
Cc1ccccc1C(=O)N(Cc1nc2ccccc2c(=O)[nH]1)C1CCCC1,5.6
N#C/C(=C\c1sc(N2CCOCC2)nc1-c1ccccc1)C(=O)Nc1cccc2ccccc12,222.6*
Cc1cccc(N2CCN(C(=O)C3CCN(S(=O)(=O)N4CCOCC4)CC3)CC2)c1C,7.1
O=C(Nc1ccccc1)c1ccc2c(c1)OCCO2,8.6
N#CC1=C(N)Oc2n[nH]c(-c3cccs3)c2C1C1CCCCC1 (configuration not stated),110.0*
Cc1cccc(-c2n[nH]c(=S)n2/N=C/c2ccc(C)s2)c1,5.6
Cc1c(N)cc[n+](CC(=O)c2ccccc2)c1C,0.0
COc1cccc(C(=O)Nc2cc3c(cc2Cl)OCCCO3)c1,0.0
COc1cccc2cc(C(C)N(CCCN3CCOCC3)C(=S)Nc3ccc(C)cc3)oc12 (configuration not stated),-5.9
SMILES,INS promoter act
Cn1c(SCC(=O)Nc2ccc(N3CCOCC3)c(Cl)c2)nnc1-c1ccccc1,800.0*
Cc1ccc2nc(-c3ccccc3)nc(SC(C)C(=O)NCc3cccs3)c2c1 (configuration not stated),-7.1
Cc1cc(C)c(S(=O)(=O)NCC2CCC(C(=O)NCCCN3CCOCC3)CC2)c(C)c1 (configuration not stated),3.7
COc1cccc(N2CCN(C3CC(=O)N(c4ccc(F)c(Cl)c4)C3=O)CC2)c1 (configuration not stated),-9.7
c1ccc(-c2cnnc(N3CCCCC3)n2)cc1,9.7
Cc1cc([N+](=O)[O-])nn1CCCC(=O)NC(C)c1ccccc1 (configuration not stated),-7.4
CCN(C(=O)c1cc(Cl)ccc1OC)c1ccccc1C,542.9*
COc1ccc2[nH]c(=O)c(CN(Cc3nnnn3Cc3ccc(F)cc3)CC3CCCO3)cc2c1 (configuration not stated),117.6
O=C(CCCc1nc(-c2ccc(Cl)cc2)no1)N1CCOCC1,354.1
CCc1ccc(NC(=O)CC2C(=O)Nc3c2c(=O)n(C)c(=O)n3C)cc1 (configuration not stated),2.9
COc1cc(NC(=O)CS(=O)(=O)c2ccccc2)cc(OC)c1OC,381.3
CCOc1ccc(-c2nc(CSCC(=O)NC3CCCc4ccccc43)c(C)o2)cc1 (configuration not stated),2.8
O=C(NCc1ccco1)C1CCCN1S(=O)(=O)c1ccc2ccccc2c1 (configuration not stated),-5.7
O=C(Nc1ccncc1)C1(c2ccccc2)CCCC1,0.0
N#CC1=C(N)Oc2n[nH]c(-c3cccs3)c2C1c1ccsc1 (configuration not stated),323.8
COc1cccc(CNC(=O)Cc2c(C(=O)O)[nH]c3ccccc23)c1,-7.1
C/C(=N\NC(=O)c1ccc(Cl)c(S(=O)(=O)Nc2ccccc2Cl)c1)c1ccncc1,6.5
CCOCCCNC(=O)Cn1cnc2sc(C)c(S(=O)(=O)N3CCN(c4ncccn4)CC3)c2c1=O,-9.1
COc1cc(/C=N/Nc2nc3ccccc3o2)cc(OC)c1O,114.3
CC1(C)C(=O)OC(/C=C\c2ccccc2)C(C)(C)C1=O (configuration not stated),5.9
Cc1ccc(CNC(=O)C2C3C=CC(C3)C2C(=O)O)cc1 (configuration not stated),372.2
Cc1csc(NC(=O)CSc2ccc(-c3ccccn3)nn2)n1,8.3
c1ccc(-c2nc(-c3ccncc3)no2)cc1,-80.0
Cc1cc(C)n(-c2cc(=O)n(C)c(=O)n2C)n1,-3.2
Cc1c(NS(=O)(=O)N2CCCCC2)c(=O)n(-c2ccccc2)n1C,7.1
SMILES,INS promoter act
CCCCn1c(N)c(NCCC)c(=O)[nH]c1=O,-9.1
COc1ccc2[nH]c(=O)c(CN(CCO)S(=O)(=O)c3ccc4c(c3)OCCO4)cc2c1,-3.1
CCOC(=O)C(=O)/C(=C\N(C)C)c1onc(-c2c(F)cccc2Cl)c1C(=O)OC,3.1
CCOC(=O)Cc1csc(NC(=O)C(C)(C)CC)n1,9.1
O=C(OCCN1CCOCC1)c1cccs1,8.6
COc1cc(S(=O)(=O)NCC2OCCc3ccccc32)ccc1-n1cnnn1 (configuration not stated),3.3
Cc1ccc(N(C(=O)Cn2nnc(-c3ccccc3)n2)C(C(=O)NC2CCCCC2)c2ccccn2)cc1C (configuration not stated),343.8*
CN1CCN(NS(=O)(=O)c2cccs2)CC1,2.6
O=C(Nc1cccc2c1C(=O)NC2=O)c1ccc(N2C(=O)CCC2=O)cc1,-5.3
Cc1c(Cl)cccc1NC(=O)CSc1nnc(CCNC(=O)OC(C)(C)C)o1,6.1
CCN(CCO)Cc1csc2ccc(Br)cc12,-8.6
CCOc1cc(NC(=O)c2cccs2)c(OCC)cc1NC(=O)c1ccco1,-2.7
CC(C)OC(=O)c1cccc(NC(=O)c2ccccc2)c1,-86.4
O=C(CCn1cnc2ccccc2c1=O)Nc1nc2c(s1)CCCC2,510.0*
CC(C)(C)NC(=O)CSc1nncn1NCc1ccccc1,0.0
COc1ccc(NC(=O)Cn2nc(C)c([N+](=O)[O-])c2C)cn1,-8.3
CCN(c1ccccc1)S(=O)(=O)c1ccc(C(=O)NCCCn2ccnc2)cc1,9.1
COCCC(=O)N1CCCC(C(=O)c2ccc(Oc3ccccc3)cc2)C1 (configuration not stated),541.7*
CSC(=NC#N)N1CCN(c2cccc(Cl)c2)CC1,0.0
COc1cc(C2C3CN(C)CC=C3C(C#N)=C(N)C2(C#N)C#N)ccc1OC(C)C (configuration not stated),257.1*
Cc1cc(C(=O)C(=O)O)c(C)n1-c1ccc(Cl)cc1,-5.6
COC(=O)c1ccc(C(=O)OC)c(NC(=O)c2cc3ccccc3o2)c1,-26.2
CCOc1ccccc1CN1CCN(S(C)(=O)=O)CC1,0.0
O=C(C1CCN(C2CC(=O)N(c3cccc(Cl)c3)C2=O)CC1)N1CCCC1 (configuration not stated),6.9
